The target in one data set is T1, human β-glucosidase GBA1 (Homo sapiens, UniProt P04062, R534H).
T1 sequence (P04062 40-536 R534H): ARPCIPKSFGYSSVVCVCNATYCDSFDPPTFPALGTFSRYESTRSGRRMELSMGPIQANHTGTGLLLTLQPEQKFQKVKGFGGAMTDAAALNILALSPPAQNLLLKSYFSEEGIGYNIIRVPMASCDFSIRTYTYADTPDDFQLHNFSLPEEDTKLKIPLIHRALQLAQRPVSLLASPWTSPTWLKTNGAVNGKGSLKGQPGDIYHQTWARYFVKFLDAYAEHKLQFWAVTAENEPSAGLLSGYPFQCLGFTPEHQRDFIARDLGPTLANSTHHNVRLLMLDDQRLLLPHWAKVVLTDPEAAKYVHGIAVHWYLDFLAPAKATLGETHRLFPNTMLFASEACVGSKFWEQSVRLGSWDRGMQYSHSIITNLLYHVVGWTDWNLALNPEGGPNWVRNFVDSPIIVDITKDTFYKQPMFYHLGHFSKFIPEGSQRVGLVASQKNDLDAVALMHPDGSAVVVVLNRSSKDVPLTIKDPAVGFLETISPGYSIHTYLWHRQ
Kind of data set: In vitro apparent IC50, recombinant GBA1. The class given is biochemical. The method, boiled down:
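Recombinant human GBA1 (Cerezyme) preincubated with a range of test compound concentrations for 30 min at 37 °C, then added to 4-MU-Glc substrate mixture to measure residual activity. Reaction quenched with 1 M NaOH–glycine (pH 10.3); 4-MU fluorescence read at λEX 366 / λEM 445 nm. Apparent IC50 is the mean of three technical replicates.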

In another data set the target is T2, GBA2 (Homo sapiens, UniProt Q9HCG7).
T2 sequence (Q9HCG7 1-927): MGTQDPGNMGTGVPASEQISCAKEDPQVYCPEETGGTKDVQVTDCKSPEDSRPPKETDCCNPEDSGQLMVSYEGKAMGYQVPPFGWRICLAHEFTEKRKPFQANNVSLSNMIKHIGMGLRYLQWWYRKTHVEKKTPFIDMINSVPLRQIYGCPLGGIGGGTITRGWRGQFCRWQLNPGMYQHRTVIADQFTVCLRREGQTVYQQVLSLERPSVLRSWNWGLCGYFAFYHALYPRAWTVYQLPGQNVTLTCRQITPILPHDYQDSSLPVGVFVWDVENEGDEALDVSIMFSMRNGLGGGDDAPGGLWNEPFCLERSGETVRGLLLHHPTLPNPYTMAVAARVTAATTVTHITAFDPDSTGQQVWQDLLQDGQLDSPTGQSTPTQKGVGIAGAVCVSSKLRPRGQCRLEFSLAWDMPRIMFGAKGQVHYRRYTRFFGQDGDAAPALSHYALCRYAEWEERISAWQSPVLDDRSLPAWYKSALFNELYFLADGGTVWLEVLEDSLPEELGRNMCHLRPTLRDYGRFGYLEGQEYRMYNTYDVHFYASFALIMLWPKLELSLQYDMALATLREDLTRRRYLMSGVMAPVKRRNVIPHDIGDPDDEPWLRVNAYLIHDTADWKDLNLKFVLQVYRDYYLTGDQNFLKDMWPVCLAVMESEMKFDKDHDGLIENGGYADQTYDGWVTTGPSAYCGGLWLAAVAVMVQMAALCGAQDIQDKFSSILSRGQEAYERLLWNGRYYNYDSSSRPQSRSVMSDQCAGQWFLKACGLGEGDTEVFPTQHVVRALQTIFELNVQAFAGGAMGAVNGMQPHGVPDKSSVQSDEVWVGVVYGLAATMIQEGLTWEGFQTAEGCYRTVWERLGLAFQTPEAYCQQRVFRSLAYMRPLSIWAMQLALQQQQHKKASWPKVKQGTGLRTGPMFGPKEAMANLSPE
Kind of data set: In vitro apparent IC50, GBA2 overexpressing HEK293T lysate, 4-MU-β-Glc. The class given is biochemical. An outline of the steps:
(§1)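 The enzyme source was GBA2-overexpressing HEK293T lysate or recombinant human GAA. It was preincubated 30 min at 37 °C with a range of test compound concentrations, then transferred into 4-MU glucoside substrate mixture to measure residual activity. Quenched with 1 M NaOH–glycine pH 10.3; 4-MU fluorescence at λex 366/λem 445 nm. Apparent IC50 is the mean of three technical replicates.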

The target in a further data set is human α-glucosidase GAA (Homo sapiens, UniProt P10253). Kind of data set: In vitro apparent IC50, recombinant GAA. It is filed as biochemical. The method, boiled down: as §1
Data set [1] in a line: Solvolytic stability in McIlvaine buffer pH 4.0 by NMR. It is filed as physicochemical. The following applies: McIlvaine buffer pH 4.0, room temperature, 24 h, 1H NMR.
In data set [2] the target is GAA (Homo sapiens, UniProt P10253). Kind of data set: Competitive ABPP against probe 13 in fibroblast lysates, pH 4. It is filed as biochemical. The following applies: pH 4, preincubation 15, 30 or 60 min. The method, boiled down:
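Human normal dermal fibroblast homogenate (17.6 μg total protein) in 150 mM McIlvaine buffer for 5 min on ice, at pH 4 for GAA and pH 7 for GANAB. Exposed to test compound for 15, 30 or 60 min at 37 °C, then labeled with Cy5 aziridine probe 13 for 30 min at 37 °C. Denatured at 98 °C, 10% SDS–PAGE, Cy5 in-gel fluorescence scan.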

In the next data set the target is sucrase-isomaltase (SIS) (Mus musculus, UniProt B5THE3). The data set can be described thus: Competitive ABPP against probe 13 in mouse gastrointestinal lysate. The class given is biochemical. To be noted: mouse intestine lysate, 1 h at 37 °C. The method, boiled down:
(§2)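 Mixed mouse duodenum, jejunum and ileum homogenates were made in 25 mM potassium phosphate pH 6.5 with protease inhibitors (40 μg protein). Held 5 min on ice in McIlvaine buffer pH 4 or 7. Incubated 1 h at 37 °C with test compound (final 150 to 0.005 μM, plus 0), then probe 13 for 30 min at 37 °C. Boiled in Laemmli buffer, 10% SDS–PAGE, Cy5 fluorescence scan.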

For data set [3], the system named is maltase-glycoamylase (MGAM). The data set is described as above. The class given is biochemical. The following applies: mouse intestine lysate, 1 h at 37 °C. An outline of the steps:
as §2

In data set [4] the target is GAA (Mus musculus, UniProt P70699). The data set is described as above. The class given is biochemical. To be noted: mouse intestine lysate, 1 h at 37 °C. An outline of the steps:
as §2

The target of a further data set is T3, GBA1 (Mus musculus, UniProt P17439).
T3 sequence (P17439 20-515): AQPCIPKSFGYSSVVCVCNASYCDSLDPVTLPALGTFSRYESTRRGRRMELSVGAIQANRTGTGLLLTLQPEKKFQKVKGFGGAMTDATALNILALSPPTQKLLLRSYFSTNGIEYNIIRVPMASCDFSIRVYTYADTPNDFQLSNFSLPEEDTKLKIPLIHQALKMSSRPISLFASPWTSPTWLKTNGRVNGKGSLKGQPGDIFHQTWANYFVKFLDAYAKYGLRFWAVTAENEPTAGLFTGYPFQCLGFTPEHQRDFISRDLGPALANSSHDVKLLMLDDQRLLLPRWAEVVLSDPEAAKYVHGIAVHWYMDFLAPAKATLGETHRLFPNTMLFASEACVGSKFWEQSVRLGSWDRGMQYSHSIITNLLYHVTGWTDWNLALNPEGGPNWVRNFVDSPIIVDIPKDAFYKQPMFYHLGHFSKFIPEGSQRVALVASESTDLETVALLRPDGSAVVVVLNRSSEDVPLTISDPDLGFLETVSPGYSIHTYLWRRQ
The data set is described as above. It is filed as biochemical. To be noted: mouse intestine lysate, 1 h at 37 °C. The method, boiled down:
as §2

Sequence of sucrase-isomaltase (SIS) (B5THE3 1-1818): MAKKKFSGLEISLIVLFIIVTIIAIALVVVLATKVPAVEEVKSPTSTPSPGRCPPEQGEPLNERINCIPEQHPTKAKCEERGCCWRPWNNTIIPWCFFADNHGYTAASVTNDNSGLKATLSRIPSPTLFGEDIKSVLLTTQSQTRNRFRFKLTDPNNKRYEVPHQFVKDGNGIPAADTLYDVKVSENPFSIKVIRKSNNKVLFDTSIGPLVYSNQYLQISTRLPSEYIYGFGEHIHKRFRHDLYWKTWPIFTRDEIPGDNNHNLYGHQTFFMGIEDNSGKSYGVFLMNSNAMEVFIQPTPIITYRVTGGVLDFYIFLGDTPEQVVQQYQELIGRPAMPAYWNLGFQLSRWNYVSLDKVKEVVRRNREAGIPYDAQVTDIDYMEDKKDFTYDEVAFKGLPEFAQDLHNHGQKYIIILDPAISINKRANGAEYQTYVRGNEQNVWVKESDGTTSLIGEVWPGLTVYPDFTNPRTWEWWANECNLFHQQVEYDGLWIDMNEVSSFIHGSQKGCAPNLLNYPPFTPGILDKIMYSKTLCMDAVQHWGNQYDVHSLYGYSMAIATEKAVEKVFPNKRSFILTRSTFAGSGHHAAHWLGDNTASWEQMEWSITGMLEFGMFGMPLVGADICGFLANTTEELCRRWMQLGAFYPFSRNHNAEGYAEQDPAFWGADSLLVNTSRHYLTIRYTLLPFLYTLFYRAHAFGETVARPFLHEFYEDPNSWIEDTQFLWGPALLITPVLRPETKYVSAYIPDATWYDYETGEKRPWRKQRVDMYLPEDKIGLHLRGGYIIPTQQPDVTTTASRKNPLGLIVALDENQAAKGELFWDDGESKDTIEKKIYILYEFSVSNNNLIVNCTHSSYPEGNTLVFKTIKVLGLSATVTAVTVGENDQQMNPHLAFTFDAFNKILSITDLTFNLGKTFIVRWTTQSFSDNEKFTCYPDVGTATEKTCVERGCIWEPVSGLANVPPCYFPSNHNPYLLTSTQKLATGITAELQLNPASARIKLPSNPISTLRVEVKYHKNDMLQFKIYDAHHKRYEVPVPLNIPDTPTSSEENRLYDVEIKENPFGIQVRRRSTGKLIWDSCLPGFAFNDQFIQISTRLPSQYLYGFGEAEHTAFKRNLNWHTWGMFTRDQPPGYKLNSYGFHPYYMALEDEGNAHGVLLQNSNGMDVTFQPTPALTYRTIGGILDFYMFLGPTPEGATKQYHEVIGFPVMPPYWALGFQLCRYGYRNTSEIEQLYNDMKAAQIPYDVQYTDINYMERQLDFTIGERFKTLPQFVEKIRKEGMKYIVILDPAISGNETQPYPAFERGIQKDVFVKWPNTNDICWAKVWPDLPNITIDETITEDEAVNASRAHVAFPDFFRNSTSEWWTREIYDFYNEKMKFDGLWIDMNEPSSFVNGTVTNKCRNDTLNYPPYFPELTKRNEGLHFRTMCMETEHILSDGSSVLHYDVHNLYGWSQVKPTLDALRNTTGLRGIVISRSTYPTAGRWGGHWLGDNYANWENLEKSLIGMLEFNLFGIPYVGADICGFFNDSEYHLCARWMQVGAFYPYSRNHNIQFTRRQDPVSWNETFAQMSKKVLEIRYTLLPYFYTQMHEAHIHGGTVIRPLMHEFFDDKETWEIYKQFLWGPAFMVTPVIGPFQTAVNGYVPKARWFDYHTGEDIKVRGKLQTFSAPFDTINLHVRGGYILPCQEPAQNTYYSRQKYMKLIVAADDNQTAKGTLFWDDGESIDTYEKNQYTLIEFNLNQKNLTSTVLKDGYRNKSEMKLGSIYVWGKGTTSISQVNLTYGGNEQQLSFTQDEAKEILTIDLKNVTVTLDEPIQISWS
Sequence of GAA (Mus musculus, UniProt P70699) (P70699 70-953): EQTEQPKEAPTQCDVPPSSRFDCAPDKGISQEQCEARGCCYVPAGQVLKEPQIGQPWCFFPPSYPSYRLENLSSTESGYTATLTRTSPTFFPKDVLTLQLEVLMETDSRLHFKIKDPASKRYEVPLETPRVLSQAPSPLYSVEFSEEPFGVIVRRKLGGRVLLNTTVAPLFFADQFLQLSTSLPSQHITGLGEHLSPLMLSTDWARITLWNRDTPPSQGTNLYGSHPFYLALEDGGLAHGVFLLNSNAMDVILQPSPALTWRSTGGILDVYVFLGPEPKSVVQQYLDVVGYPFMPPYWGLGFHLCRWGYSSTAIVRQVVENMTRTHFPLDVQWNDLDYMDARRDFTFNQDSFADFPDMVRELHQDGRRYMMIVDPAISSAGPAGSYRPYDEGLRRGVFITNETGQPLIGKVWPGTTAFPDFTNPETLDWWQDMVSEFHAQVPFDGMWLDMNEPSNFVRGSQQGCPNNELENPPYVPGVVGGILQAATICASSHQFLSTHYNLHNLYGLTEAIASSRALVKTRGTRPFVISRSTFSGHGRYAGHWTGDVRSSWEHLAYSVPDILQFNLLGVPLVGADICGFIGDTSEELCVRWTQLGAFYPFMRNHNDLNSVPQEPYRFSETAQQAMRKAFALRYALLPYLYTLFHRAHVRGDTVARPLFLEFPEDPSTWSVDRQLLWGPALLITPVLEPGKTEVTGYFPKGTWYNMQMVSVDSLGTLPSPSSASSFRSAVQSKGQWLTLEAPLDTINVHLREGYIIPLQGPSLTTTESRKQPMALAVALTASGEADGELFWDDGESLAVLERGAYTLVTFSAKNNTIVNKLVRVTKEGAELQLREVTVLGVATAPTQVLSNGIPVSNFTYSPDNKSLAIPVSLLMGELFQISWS

As to `O=S1(=O)O[C@@H]2[C@H](O)[C@@H](O)[C@H](O)[C@@H](CO)[C@@H]2O1` [Compound 5, 1,6-epi-cyclophellitol cyclosulfate], the IC50 – broadly, the concentration needed to halve the response being measured – is > 100 µM at human β-glucosidase GBA1, > 100 µM on GBA2 and 0.082 ± 0.001 µM on human α-glucosidase GAA. In data set [1], the “solvolytic stability (spontaneous hydrolysis)” value is given as “no spontaneous hydrolysis”. For the same compound, the “inhibition of probe 13 labeling of GAA” value is reported as “time dependent inhibition” on GAA [2] and “inhibited” on GAA [4]. The “inhibition of probe 13 labeling of SIS” value on sucrase-isomaltase (SIS) is recorded as “inhibited”. Moreover, the “inhibition of probe 13 labeling of MGAM” value in data set [3] was “inhibited”. Further, the “competition of off-target probe 13 labeling of GBA1” value on GBA1 is on record as “not outcompeted”.

For the origin of these results see paper PMC5532717 (ACS Central Science, 2017).
